Sampled rows, rich in hits. Any-hit rate of the full collection: about 2.5%.
NadD block: inhibitors of Staphylococcus aureus NadD. purified NadD enzyme, colorimetric absorbance read-out. inhibition, % at 20 µM. actives 0.78% (n = 360,000); in the data active means inhibition above about 26%
GRK2 inh: inhibitors of human GRK2 displacing RNA aptamer; bead flow cytometry, FAM-aptamer displacement from GRK2; inhibition of aptamer binding, % at 10 µM; actives 0.59% (n = 330,000); AID 488847;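 active means inhibition of aptamer binding above 40%, roughly 3 SD of noise, on plates passing a quality check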;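 further: median bead fluorescence of bound FAM aptamer so fluorescent compounds give negative values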
B2AR ag: human beta-2 adrenergic receptor agonism by FAP. P07550. Am2.2-beta2AR cells, FAP receptor internalization, flow cytometry. response, % (test concentration not listed). actives 0.43% (n = 340,000). AID 504454;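 active means response above a set limit, near 3 SD of response in nonfluorescent compounds, cut at about 42% in these data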
Target sequence (P07550 whole entry, looked up): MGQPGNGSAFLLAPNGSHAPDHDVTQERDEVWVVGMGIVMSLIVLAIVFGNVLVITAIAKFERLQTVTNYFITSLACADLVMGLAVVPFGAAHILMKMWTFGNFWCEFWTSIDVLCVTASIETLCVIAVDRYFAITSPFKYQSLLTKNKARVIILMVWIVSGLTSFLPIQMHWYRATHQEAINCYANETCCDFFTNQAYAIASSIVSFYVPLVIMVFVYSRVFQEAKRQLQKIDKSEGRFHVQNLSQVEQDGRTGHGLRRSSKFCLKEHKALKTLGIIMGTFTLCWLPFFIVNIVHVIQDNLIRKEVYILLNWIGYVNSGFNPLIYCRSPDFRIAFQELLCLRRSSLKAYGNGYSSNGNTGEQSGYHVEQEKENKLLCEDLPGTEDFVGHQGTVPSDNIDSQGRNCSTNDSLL
ABHD5-PLIN5 inh: ABHD5-PLIN5 protein interaction inhibition | Q00G26+Q8WTS1 | Split G. princeps luciferase complementation, luminescence, 4 h | inhibition, % at 4 µM | actives 0.78% (n = 360,000);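 active means inhibition above the mean inhibition across every tested compound plus 3 SD, cut at about 22% in these data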
SENP1 inh: SENP1 (human) catalytic domain inhibition | Q9P0U3 | recombinant SENP1 catalytic domain, CyPet-SUMO1-YPet FRET cleavage | inhibition, % at 10 µM | actives 0.21% (n = 360,000) | AID 624204;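 active means inhibition at least 30% at 10 µM, raw YFP signal under a set limit, fluorescence ratio 0.5 to 1.5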
Target sequence (Q9P0U3 419-644 limits assumed): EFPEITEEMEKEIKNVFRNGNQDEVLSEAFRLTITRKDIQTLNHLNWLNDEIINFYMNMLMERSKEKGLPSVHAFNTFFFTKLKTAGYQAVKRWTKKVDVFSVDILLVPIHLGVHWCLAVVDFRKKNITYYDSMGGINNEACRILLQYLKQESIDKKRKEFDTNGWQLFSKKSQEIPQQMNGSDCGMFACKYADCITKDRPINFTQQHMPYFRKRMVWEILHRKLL
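Compound: 10 µM single point, 0.5% DMSO; Test system: hSENP1 catalytic domain, recombinant; Timing: 50 min reaction at room temperature; Technique: FRET, CFP and YFP emission; Control set: no-enzyme wells low, DMSO-plus-enzyme wells high control.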
GRK2 CP1: confirmation of human GRK2 inhibitors displacing RNA aptamer; actives 4% (n = 2,000); shares compounds with GRK2 inh; AID 504451; aptamer displacement, % at 10 µM; bead-bound GRK2, FAM-aptamer displacement, flow cytometry;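 active means aptamer displacement above 40%, near three times the noise of non-fluorescent compounds, on plates passing quality checks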;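 further: negative values mostly reflect intrinsic compound fluorescence rather than true enhancement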
FAM quench CP1: quenches fluorescent RNA aptamer, GRK2 hit artifact | shares compounds with GRK2 inh | Carboxyfluorescein RNA aptamer on beads, flow cytometry quenching; stronger effect = lower value | 2,000 tested, under 10 active | fluorescence response (% of DMSO), % at 10 µM | AID 504580;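 active means compounds that quench the bead-bound fluorescent RNA probe, cutting fluorescence to under half of the solvent control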;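 further: counterscreen run without GRK2 so only probe quenching by compound is measured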
GRK2 confirm 2: confirmation of human GRK2 inhibitors binding RNA aptamer site. shares compounds with GRK2 inh. bead-bound GRK2, FAM-aptamer displacement, flow cytometry. inhibition of aptamer binding, % at 10 µM. 360 tested, under 10 active. AID 504782;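 active means inhibition of aptamer binding above 40%, about triple the noise seen with nonglowing compounds, on plates passing quality control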;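 further: negative values mostly come from compounds that fluoresce themselves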
FAM quench SP: quenches fluorescent RNA aptamer, GRK2 hit artifact | shares compounds with GRK2 inh | carboxyfluorescein RNA aptamer beads, flow cytometry quenching; stronger effect = lower value | fluorescence response vs DMSO, % at 10 µM | 360 tested, under 10 active;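 active means response vs DMSO under 50%, meaning signal dropped by over half, treated as fluorescence quencher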;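 further: labelled aptamer on streptavidin beads without GRK2 as a quench counter-screen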
Of the large screens only hits and unclear results are named; the others gave an inactive call (follow-up assays come after a bar, where shown).

O=S(=O)(c1ccc(F)cc1)N1CCN(CC2CC3C=CC2C3)CC1 (centres undefined)	none
COC(=O)NC1CC2C=CC1C1C=CC21 (centres undefined)	none (no result: GRK2 inh, B2AR ag)
Cc1oc(-c2ccccc2Cl)nc1CSCC(=O)NC1CCCC1	none | GRK2 CP1 inactive | FAM quench CP1 inactive
Cc1[nH]nc2c1/C(=N\O)CCC2	none | GRK2 CP1 inactive | FAM quench CP1 inactive
Cc1cc(S(=O)(=O)N2CCCCC2CCNC(=O)C(=O)NCc2cccnc2)ccc1F (centres undefined)	GRK2 inh 100 | GRK2 CP1 inactive | FAM quench CP1 inactive
O=c1cc(-c2ccc(Cl)cc2)oc(=O)[nH]1	none
Cc1ccc(NC(=O)CC(C)S(=O)(=O)c2ccc3c(c2)NC(=O)CO3)c(Cl)c1 (centres undefined)	none | GRK2 confirm 2 inactive | FAM quench SP inactive
CCOC(=O)/C(=C\c1ccccc1)C(=O)c1cc(C(C)=O)c(Nc2ccccc2)s1	none
Cc1sc2c(c1C)C(=O)/C(=C\Nc1ccccn1)S(=O)(=O)N2C	GRK2 inh 57 | GRK2 CP1 inactive | FAM quench CP1 inactive
O=C(NCCCO)Nc1ccc2nc(-c3ccco3)c(-c3ccco3)nc2c1	none (no result: NadD block, B2AR ag, ABHD5-PLIN5 inh, SENP1 inh)
O=c1[nH]c2ccccc2nc1/C=C/c1ccccc1	GRK2 inh 52 | GRK2 CP1 inactive | FAM quench CP1 inactive
COc1cccc(N2CC(C(=O)Nc3ccc(C(=O)OC(C)C)cc3)CC2=O)c1 (centres undefined)	GRK2 inh 73 | GRK2 CP1 inactive | FAM quench CP1 inactive
COc1ccc(Nc2nc(-c3cccs3)cs2)cc1	none (no result: NadD block, B2AR ag, ABHD5-PLIN5 inh, SENP1 inh)
Cc1[nH][nH]c(=O)c1C(c1ccc(-c2cccc(C(=O)O)c2)o1)c1c(C)[nH][nH]c1=O	GRK2 inh 42 | GRK2 confirm 2 inactive | FAM quench SP inactive
Cc1ccc(-n2nc(C)c(C(=O)Nc3cccc(C(=O)NC4CC4)c3)n2)c(C)c1	none | GRK2 CP1 inactive | FAM quench CP1 inactive
COc1ccc(NC2CCCN(C(=O)c3cc4ncccn4n3)C2)cc1 (centres undefined)	none
Cc1ccc(C(=O)Nc2ccccc2C(=O)NCc2ccco2)cc1S(=O)(=O)N1CCCCC1	none
CCc1cc(=O)oc2cc(OC(C)C(=O)NCc3ccccn3)ccc12 (centres undefined)	none
O=C(COC(=O)CC1CCS(=O)(=O)C1)Nc1ccc(F)cc1 (centres undefined)	none
Cc1ccc(-c2csc3nc[nH]c(=O)c23)cc1	none
O=C(O)C1CC(c2ccccc2)=NO1 (centres undefined)	none | GRK2 confirm 2 inactive | FAM quench SP inactive
CCOC(=O)N1CCC(n2c(=S)[nH]c3cc(OCC)c(OCC)cc3c2=O)CC1	none
CC(=O)CCN1C(=O)NC2(CCCc3ccccc32)C1=O (centres undefined)	GRK2 inh 58 | GRK2 confirm 2 inactive | FAM quench SP inactive
CCOc1cc(C)c(C(C)C)cc1S(=O)(=O)n1cnc(C)c1	none
CC(=Nc1ccccc1)C1=C(O)CCCC1=O	none | GRK2 CP1 inactive | FAM quench CP1 inactive
O=C(c1ccccc1)c1cc([N+](=O)[O-])ccc1N1CCCC1	GRK2 inh 100.0 | GRK2 confirm 2 inactive | FAM quench SP inactive
Cn1c(Oc2ccccc2)c(C=O)c2ccccc21	GRK2 inh 53 | GRK2 CP1 inactive | FAM quench CP1 inactive
CC1=NN(c2ccc(C)cc2C)C(=O)C1C(c1ccccc1O)C1C(=O)N(c2ccc(C)cc2C)N=C1C (centres undefined)	none
O=C(NCc1ccncc1)c1cccc(Cn2cc(Br)cn2)c1	none | GRK2 CP1 inactive | FAM quench CP1 inactive
COCCN(C)Cc1nc(C(c2ccccc2)c2ccccc2)no1	none
CCC1CCCCN1Cc1nc2c(c(=O)n(C)c(=O)n2C)n1CCC(C)C (centres undefined)	none | GRK2 CP1 inactive | FAM quench CP1 inactive
Cn1c(C(=O)N2CCN(c3nc4ccccc4s3)CC2)cc2sccc21	none
CC1CC(C)CN(S(=O)(=O)N2CCCC(C(=O)NCc3ccccc3Cl)C2)C1 (centres undefined)	none | GRK2 CP1 inactive | FAM quench CP1 inactive
CSc1c(CC(=O)Nc2ccccc2C(F)(F)F)n(Cc2ccccc2)c2ccccc12	GRK2 inh 100 | GRK2 confirm 2 inactive | FAM quench SP inactive
CC(=O)COC(=O)c1cccc(N2C(=O)C3C4C=CC(C4)C3C2=O)c1 (centres undefined)	GRK2 inh 80 | GRK2 CP1 inactive | FAM quench CP1 inactive
Cc1cc(=O)c(C(=O)O)nn1-c1ccccc1F	none
Cc1cc(NC(=O)Nc2ccc3c(ccn3C)c2)sn1	none | GRK2 CP1 inactive | FAM quench CP1 inactive
Cn1c(=O)c2nc3ccccc3nc2n(C)c1=O	none
COc1ccc2c(c1)C(=O)N(c1ccccc1C)C(=O)C2(C)C	GRK2 inh 78 | GRK2 CP1 inactive | FAM quench CP1 inactive
Cc1cc(C(=O)CSc2nnnn2-c2ccc(O)cc2)c(C)n1Cc1ccc2c(c1)OCO2	none
CCOc1cc2[nH]c(=S)n(C3CC3)c(=O)c2cc1OCC	GRK2 inh 41.0 | GRK2 CP1 inactive | FAM quench CP1 inactive
CC(=O)Nc1cccc(NC(=O)c2ccc([N+](=O)[O-])cc2Cl)c1	none
Cc1oc(-c2cccc(Cl)c2)nc1CSc1nc2c(c(=O)[nH]1)CCC2	none
COc1cccc(NC(=O)/C=C/c2ccc(S(=O)(=O)N3CCOCC3)cc2)c1	none
CN(Cc1ccccc1)S(=O)(=O)c1ccc2[nH]cc(C(=O)NCC3CCCO3)c(=O)c2c1 (centres undefined)	GRK2 inh 45.0 | GRK2 CP1 inactive | FAM quench CP1 inactive
COc1cccc(-n2nc(C(N)=O)c(O)cc2=O)c1	none
CCCCC1(C)OC(=O)C(=Cc2ccc(-c3ccc(Cl)c(C(=O)O)c3)o2)C(=O)O1 (centres undefined)	GRK2 inh 55 | GRK2 CP1 inactive | FAM quench CP1 inactive
COC(=O)c1ccc(OC(=O)CS(=O)c2ccccc2[N+](=O)[O-])cc1 (centres undefined)	none
O=C(NCc1ccco1)c1c2c(nc3ccccc13)CCC2	none | GRK2 confirm 2 inactive | FAM quench SP inactive
CC(C)(C)OC(=O)C[C@@H]1C/C=C\C[C@H](CC(=O)NCCO)C(=O)NC[C@H](c2ccccc2)OC1=O	none
